# Source: ChEMBL document CHEMBL2407071, “Exploring 4-substituted-2-thiazolylhydrazones from 2-, 3-, and 4-acetylpyridine as selective and reversible hMAO-B inhibitors” (Eur J Med Chem, 2013)
# Key:
# [1] = target: T1, Amine oxidase [flavin-containing] B (Homo sapiens, UniProt P27338); assay: Reversible inhibition of recombinant human MAO-B assessed as oxidation of kynuramine to 4-hydroxyquinoline at IC50 to 2 times IC50 up to 60 mins by spectrofluorometric analysis; conditions: 1 h
# T1 sequence (P27338 whole entry): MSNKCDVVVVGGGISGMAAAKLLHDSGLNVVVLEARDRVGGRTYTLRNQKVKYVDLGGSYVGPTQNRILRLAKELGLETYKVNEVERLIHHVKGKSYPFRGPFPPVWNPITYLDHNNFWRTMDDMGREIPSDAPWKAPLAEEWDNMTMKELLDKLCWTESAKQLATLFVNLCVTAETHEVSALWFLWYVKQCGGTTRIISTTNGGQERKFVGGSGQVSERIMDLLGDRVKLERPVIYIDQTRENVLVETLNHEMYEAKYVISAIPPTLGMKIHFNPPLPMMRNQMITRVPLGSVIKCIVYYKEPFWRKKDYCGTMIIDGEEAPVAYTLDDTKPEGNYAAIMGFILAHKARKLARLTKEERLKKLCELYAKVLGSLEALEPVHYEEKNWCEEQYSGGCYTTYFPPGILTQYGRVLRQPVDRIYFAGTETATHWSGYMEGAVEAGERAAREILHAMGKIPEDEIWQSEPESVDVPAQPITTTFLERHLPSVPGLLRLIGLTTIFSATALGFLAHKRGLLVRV
# [2] = target: T2, Amine oxidase [flavin-containing] A (Homo sapiens, UniProt P21397); assay: Inhibition of recombinant human MAO-A assessed as oxidation of kynuramine to 4-hydroxyquinoline after 20 mins by spectrofluorometric analysis
# T2 sequence (P21397 whole entry): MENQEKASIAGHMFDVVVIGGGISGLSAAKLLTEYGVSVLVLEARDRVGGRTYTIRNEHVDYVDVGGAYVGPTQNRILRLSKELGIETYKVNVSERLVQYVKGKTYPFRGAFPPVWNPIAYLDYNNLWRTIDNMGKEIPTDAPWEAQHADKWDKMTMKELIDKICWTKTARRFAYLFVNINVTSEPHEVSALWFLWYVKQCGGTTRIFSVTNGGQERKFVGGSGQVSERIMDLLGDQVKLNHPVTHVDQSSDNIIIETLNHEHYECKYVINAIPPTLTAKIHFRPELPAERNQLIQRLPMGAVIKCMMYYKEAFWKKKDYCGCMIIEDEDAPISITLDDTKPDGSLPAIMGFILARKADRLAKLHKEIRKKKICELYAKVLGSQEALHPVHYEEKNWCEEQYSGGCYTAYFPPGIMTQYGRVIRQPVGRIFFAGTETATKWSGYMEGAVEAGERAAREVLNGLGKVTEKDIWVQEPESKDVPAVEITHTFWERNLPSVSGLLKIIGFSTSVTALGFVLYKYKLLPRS
# Outline: (§1)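 Enzyme from insect-cell microsomes expressing recombinant human MAO-A or MAO-B, at 0.0075 mg protein/mL, in 100 mM potassium phosphate pH 7.4 made isotonic with 20.2 mM KCl, with 4% DMSO. Kynuramine was 45 µM for MAO-A and 30 µM for MAO-B. Inhibitor range 0-100 µM, six log-spaced concentrations. Incubated 20 min at 37 °C, stopped with 2N NaOH and centrifuged. 4-Hydroxyquinoline read by fluorescence (ex 310/em 400 nm) against a calibration curve. One-site competition fit; three experiments, mean ± SD.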
# [3] = target: T1, Amine oxidase [flavin-containing] B; assay: Inhibition of recombinant human MAO-B assessed as oxidation of kynuramine to 4-hydroxyquinoline after 20 mins by spectrofluorometric analysis; outline: as §1
# [4] = target: T1, Amine oxidase [flavin-containing] B; assay: Competitive inhibition of recombinant human MAO-B using kynuramine as substrate by Lineweaver-Burk plot analysis
# [5] = target: T1, Amine oxidase [flavin-containing] B; assay: Mixed type inhibition of recombinant human MAO-B using kynuramine as substrate by Lineweaver-Burk plot analysis
Structure (SMILES),inhibition (INH) [1],IC50 ([2]; read-out: IC50) [µM],IC50 ([3]; read-out: IC50) [µM],inhibition (INH) [4],IC50 [2],IC50 [3],inhibition (INH) [5]
CCOC(=O)c1csc(N/N=C(\C)c2ccncc2)n1,Active,6.63,0.127,Active,–,–,–
C/C(=N\Nc1nc(C)cs1)c1cccnc1,–,6.91,13.6,–,–,–,–
C/C(=N\Nc1nc(-c2ccccc2)cs1)c1ccccn1,–,16.6,3.84,–,–,–,–
CCOC(=O)c1csc(N/N=C(\C)c2ccccn2)n1,–,–,–,–,Not Active,Not Active,–
C/C(=N\Nc1nc(-c2ccccc2)cs1)c1cccnc1,–,21.3,0.944,–,–,–,–
C/C(=N/Nc1nc(C)cs1)c1ccncc1,–,–,–,–,Not Active,Not Active,–
C/C(=N\Nc1nc(C)cs1)c1ccccn1,–,–,–,–,Not Active,Not Active,–
CCOC(=O)c1csc(N/N=C(\C)c2cccnc2)n1,Active,6.57,0.0722,–,–,–,Active
C/C(=N/Nc1nc(-c2ccccc2)cs1)c1ccncc1,Active,2.67,0.013,Active,–,–,–
